Measured values published in ChEMBL document CHEMBL2375304, “Synthesis and anticancer activity of novel 2-pyridyl hexahyrocyclooctathieno[2,3-d]pyrimidine derivatives” (2013).

Assays:
Format in all cases: functional
[1] = Growth inhibition of human HCC2998 cells at 10^-5 M after 48 hrs by Sulforhodamine B assay relative to control; conditions: HCC 2998, 48 h, read-out: GI
How it was run: (§1)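 Single-dose screen at 10⁻⁵ M. Cells are preincubated 24 h at 37 °C in 5% CO2, then exposed to the compound, diluted from a DMSO stock into medium with gentamicin, for 48 h. Adherent cells are fixed with cold TCA (final 10%) and suspension cells with TCA (final 16%). Cells are stained with 0.4% SRB in 1% acetic acid and bound dye is read at 515 nm. Percent growth inhibition is taken against control wells and time-zero plates.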

[2] = Growth inhibition of human NCI-ADR-RES cells at 10^-5 M after 48 hrs by Sulforhodamine B assay relative to control; conditions: read-out: GI
How it was run: (§2)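 Single-dose primary screen at 10⁻⁵ M across 49 lines. Cells were plated 24 h beforehand, with a TCA-fixed time-zero plate, then exposed 48 h at 37 °C, 5% CO2. Cells were fixed with cold TCA, stained with SRB and read at 515 nm. Percent growth was calculated against time-zero and untreated-control absorbances.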

[3] = system: SR; test: Growth inhibition of human SR cells at 10^-5 M after 48 hrs by Sulforhodamine B assay relative to control; conditions: read-out: GI; how it was run: as §2
[4] = system: NCI-H460; test: Growth inhibition of human NCI-H460 cells at 10^-5 M after 48 hrs by Sulforhodamine B assay relative to control; conditions: NCI-H460, 48 h, read-out: GI; how it was run: as §2
[5] = system: T47D; test: Growth inhibition of human T47D cells at 10^-5 M after 48 hrs by Sulforhodamine B assay relative to control; conditions: read-out: GI
How it was run: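 Single-dose stage: compound tested at 10⁻⁵ M in the 49-cell-line panel. Cells grew 24 h at 37 °C, 5% CO₂ before drug addition. Drug stock was in DMSO at 400-fold, diluted in medium with gentamicin. After 48 h exposure, adherent cells were fixed with cold TCA (10% final) and stained with 0.4% SRB in 1% acetic acid. Dye was solubilized in 10 mM Tris, read at 515 nm. Growth percentage was taken relative to untreated control and time-zero plates.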

[6] = system: MDA-MB-231; test: Growth inhibition of human MDA-MB-231 cells at 10^-5 M after 48 hrs by Sulforhodamine B assay relative to control; conditions: MDA-MB-231, 48 h, read-out: GI; how it was run: as §1
[7] = system: Malme-3M; test: Growth inhibition of human MALME-3M cells at 10^-5 M after 48 hrs by Sulforhodamine B assay relative to control; conditions: read-out: GI; how it was run: as §1
[8] = system: SNB-75; test: Growth inhibition of human SNB75 cells at 10^-5 M after 48 hrs by Sulforhodamine B assay relative to control; conditions: SNB-75, 48 h, read-out: GI; how it was run: as §2
[9] = system: HCT-15; test: Growth inhibition of human HCT15 cells after 48 hrs by Sulforhodamine B assay; conditions: HCT-15, 48 h
How it was run: (§3)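 Five-concentration SRB assay using 10-fold or ½-log serial dilutions from a DMSO stock. Exposure is 48 h at 37 °C in 5% CO2 after 24 h preincubation. TCA fixation is followed by SRB staining and a reading at 515 nm. Percentage growth is computed from time-zero, control and treated absorbances. GI50 is the concentration where [(Ti−Tz)/(C−Tz)]×100 = 50, read from the plot against log concentration.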

[10] = system: Malme-3M; test: Growth inhibition of human MALME-3M cells after 48 hrs by Sulforhodamine B assay; how it was run: as §3
[11] = system: SK-MEL-28; test: Growth inhibition of human SK-MEL-28 cells after 48 hrs by Sulforhodamine B assay; conditions: SK-MEL-28, 48 h
How it was run: (§4)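 Cells were preincubated 24 h at 37 °C, 5% CO2, and a time-zero plate was TCA-fixed. Five concentrations were made by serial dilution from a DMSO stock (400-fold the top concentration) and incubated 48 h. Adherent cells were fixed with 10% final TCA and suspension cells with 16%. Plates were stained with 0.4% SRB and read at 515 nm. GI50 is the concentration giving 50% reduction in net protein increase versus control.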

[12] = system: Hs-578T; test: Growth inhibition of human Hs578T cells after 48 hrs by Sulforhodamine B assay; how it was run: as §3
[13] = system: HT-29; test: Growth inhibition of human HT-29 cells after 48 hrs by Sulforhodamine B assay; conditions: HT-29, 48 h; how it was run: as §3
[14] = Growth inhibition of human HCC2998 cells after 48 hrs by Sulforhodamine B assay; conditions: HCC 2998, 48 h; how it was run: as §3
[15] = system: SF-539; test: Growth inhibition of human SF539 cells after 48 hrs by Sulforhodamine B assay; conditions: SF-539, 48 h; how it was run: as §4
[16] = system: NCI-H522; test: Growth inhibition of human NCI-H522 cells after 48 hrs by Sulforhodamine B assay; conditions: NCI-H522, 48 h; how it was run: as §4
[17] = system: U-251; test: Growth inhibition of human U251 cells after 48 hrs by Sulforhodamine B assay; conditions: U-251, 48 h
How it was run: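 Five-concentration stage in the […]-cell-line panel, using 10-fold or ½-log serial dilutions made from a DMSO stock (400-fold). Cells were preincubated 24 h at 37 °C, then drug-exposed 48 h. A time-zero plate was fixed with TCA at dosing, adherent cells were fixed with cold TCA (10% final), and protein was stained with SRB, absorbance 515 nm. GI50 was where [(Ti−Tz)/(C−Tz)]×100 = 50, from the percent growth vs log concentration plot, expressed as log10 GI50.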

[18] = system: SR; test: Growth inhibition of human SR cells after 48 hrs by Sulforhodamine B assay; how it was run: as §4
[19] = system: T47D; test: Growth inhibition of human T47D cells after 48 hrs by Sulforhodamine B assay; how it was run: as §4
[20] = system: HCT-116; test: Growth inhibition of human HCT116 cells after 48 hrs by Sulforhodamine B assay; conditions: HCT-116, 48 h; how it was run: as §3
[21] = system: OVCAR-4; test: Growth inhibition of human OVCAR4 cells after 48 hrs by Sulforhodamine B assay; conditions: OVCAR-4, 48 h; how it was run: as §4
[22] = system: SK-OV-3; test: Growth inhibition of human SKOV3 cells after 48 hrs by Sulforhodamine B assay; conditions: SK-OV-3, 48 h; how it was run: as §4
[23] = Growth inhibition of human NCI-ADR-RES cells after 48 hrs by Sulforhodamine B assay; how it was run: as §4
[24] = system: HOP-92; test: Growth inhibition of human HOP92 cells at 10^-5 M after 48 hrs by Sulforhodamine B assay relative to control; conditions: HOP-92, 48 h, read-out: GI; how it was run: as §1
[25] = system: RXF 393; test: Growth inhibition of human RXF393 cells at 10^-5 M after 48 hrs by Sulforhodamine B assay relative to control; conditions: RXF 393, 48 h, read-out: GI; how it was run: as §2
[26] = system: SNB-19; test: Growth inhibition of human SNB19 cells after 48 hrs by Sulforhodamine B assay; conditions: SNB-19, 48 h; how it was run: as §4
[27] = system: SF-295; test: Growth inhibition of human SF295 cells after 48 hrs by Sulforhodamine B assay; conditions: SF-295, 48 h; how it was run: as §4

Compound | inhibition of growth at 10 µM [1] | inhibition of growth at 10 µM [2] | inhibition of growth at 10 µM [3] | inhibition of growth at 10 µM [4] | inhibition of growth at 10 µM [5] | inhibition of growth at 10 µM [6] | inhibition of growth at 10 µM [7] | inhibition of growth at 10 µM [8] | GI50 [9] | GI50 [11] | GI50 [12] | GI50 [13] | GI50 [14] | GI50 [15] | GI50 [16] | GI50 [17] | GI50 [18] | GI50 [19] | GI50 [20] | GI50 [21] | further results
Clc1nc(-c2ccccn2)nc2sc3c(c12)CCCCCC3 | 36.6% | 10.7% | 33.7% | 9.1% | 57.8% | -16.9% | 5.75% | 15% |  |  |  |  |  |  |  |  |  |  |  |  | 
O=c1[nH]c(-c2ccncc2)nc2sc3c(c12)CCCCCC3 |  |  |  |  |  |  |  |  | > 100 µM | > 100 µM | > 100 µM | > 100 µM | > 100 µM | > 100 µM | > 100 µM | > 100 µM | > 100 µM |  |  |  | GI50 [10]: > 100 µM
NNc1nc(-c2ccccn2)nc2sc3c(c12)CCCCCC3 |  |  |  |  |  |  |  |  | 1.12 µM | 14.8 µM | 11 µM | 5.5 µM | 8.32 µM | 11 µM | 12 µM | 4.47 µM | 3.98 µM | 5.01 µM | 3.55 µM | 10.5 µM | GI50 [22]: 30.9 µM; GI50 [23]: 457 nM
c1ccc(N2CCN(c3nc(-c4ccccn4)nc4sc5c(c34)CCCCCC5)CC2)cc1 | 13.7% | 57.5% |  | 46% | 57.6% | 22.4% | 7.96% | 9.19% |  |  |  |  |  |  |  |  |  |  |  |  | inhibition of growth at 10 µM [24]: 26.8%; inhibition of growth at 10 µM [25]: 32.2%
c1cc(-c2nc(N3CCOCC3)c3c4c(sc3n2)CCCCCC4)ccn1 | -8.59% | 18.7% | 24.1% | 8.02% | 19.2% | 28.1% | -1.71% | 0.97% |  |  |  |  |  |  |  |  |  |  |  |  | 
CN1CCN(c2nc(-c3ccccn3)nc3sc4c(c23)CCCCCC4)CC1 | 4.02% | 22.7% |  | 2.79% | 24.9% | 6.82% | -0.36% | 14.4% |  |  |  |  |  |  |  |  |  |  |  |  | 
O=c1[nH]c(-c2ccccn2)nc2sc3c(c12)CCCCCC3 |  |  |  |  |  |  |  |  | 2.34 µM | 6.03 µM | 6.46 µM | 7.76 µM | 26.3 µM | 7.76 µM | > 100 µM | 2.14 µM | 0.871 µM | 5.5 µM | 1.38 µM | 5.89 µM | GI50 [22]: > 100 µM; GI50 [23]: 955 nM
COc1ccc(N2CCN(c3nc(-c4ccccn4)nc4sc5c(c34)CCCCCC5)CC2)cc1 |  |  |  |  |  |  |  |  | 4.27 µM | > 100 µM | 57.5 µM | 5.01 µM | 10.2 µM | 67.6 µM | 18.6 µM | 4.27 µM | 3.16 µM | 6.31 µM | 3.24 µM | 8.51 µM | GI50 [22]: > 100 µM; GI50 [23]: 4790 nM
Clc1nc(-c2ccncc2)nc2sc3c(c12)CCCCCC3 | -12.3% | -6.46% | 21.4% | -2.59% | 6.79% | -6.99% | 7.42% | 9.59% |  |  |  |  |  |  |  |  |  |  |  |  | 
CN1CCN(c2nc(-c3ccncc3)nc3sc4c(c23)CCCCCC4)CC1 |  |  |  |  |  |  |  |  | 11.2 µM | 12.6 µM | 2.29 µM | 4.79 µM | 3.89 µM | 8.32 µM | 12 µM | 9.33 µM | 2.82 µM | 13.5 µM | 5.13 µM | 12.6 µM | GI50 [22]: 12 µM; GI50 [23]: 8130 nM
c1ccc(N2CCN(c3nc(-c4ccncc4)nc4sc5c(c34)CCCCCC5)CC2)cc1 | -14% | 5.34% | 5.99% | -6.17% | 11.7% | 2.4% | -6.19% | -23.8% |  |  |  |  |  |  |  |  |  |  |  |  | inhibition of growth at 10 µM [24]: 33.3%; inhibition of growth at 10 µM [25]: 0.87%
c1ccc(-c2nc(N3CCOCC3)c3c4c(sc3n2)CCCCCC4)nc1 |  |  |  |  |  |  |  |  | 3.39 µM | 11 µM | 3.39 µM | 6.03 µM | 6.92 µM | 12.9 µM | 5.89 µM |  |  | 4.47 µM | 3.72 µM | 4.9 µM | GI50 [26]: 8.32 µM; GI50 [10]: 3.31 µM; GI50 [22]: 9.33 µM; GI50 [23]: 832 nM; GI50 [27]: 3.39 µM
NNc1nc(-c2ccncc2)nc2sc3c(c12)CCCCCC3 | -16% | 2.44% | 15.7% | -4.36% | 0.16% | 1.46% | 2.19% | 18.8% |  |  |  |  |  |  |  |  |  |  |  |  | 
COc1ccc(N2CCN(c3nc(-c4ccncc4)nc4sc5c(c34)CCCCCC5)CC2)cc1 | -11.5% | 9.28% |  | 5.35% | 27% | 12.1% | -7.69% | -13.7% |  |  |  |  |  |  |  |  |  |  |  |  | inhibition of growth at 10 µM [25]: 17.2%
